Read-outs that look alike come from different tables or passages of the source. One block for each compound: values may come before it.
How the values were obtained:
[1] = test system: mutant of HSV-1 resistant to acyclovir (TK−); assay: Replication inhibition of acyclovir-resistant HSV-1 mutant; assay type: cell-based, herpes simplex virus-1; details: Fig. 2C
HSV-1 [2] = assay: HSV replication inhibition assay, HSV-1 in Vero cells; assay type: cell-based, herpes simplex virus-1; details: for Selectivity CC50/EC50: Vero CC50 / HSV-1 EC50; for EC50: read-out: HSV-1 EC50 (μM) ± SD
How it was run: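 Confluent Vero monolayers (24-well) got compound in PBS with 2% newborn calf serum and 2 mM L-glutamine, in duplicate, plus clinical-isolate virus at 2 × 10^4 PFU per well, for 1 h at 37 °C. Washed, then compound in DMEM for 24 h. Non-toxic wells (phase-contrast check) were titred by plaque assay (methanol, Giemsa). EC50 used serial dilutions in 96-well format, three-parameter fit, bottom zero.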

HSV-2 = details: read-out: EC50 HSV-2; cell-based antiviral activity; cited from earlier work
HSV-1 [3] = details: read-out: EC50 HSV-1; cell-based antiviral activity; cited from earlier work
Vero cells = assay: Cytotoxicity assay; assay type: cell-based; details: read-out: Vero CC50 (μM) ± SD, 48 h, MTS, 2 to 4 independent runs
How it was run: (§1)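 Vero cells in 96-well plates in DMEM with 3% bovine growth serum and 3% newborn calf serum. Serial compound dilutions in medium with 1% DMSO were added 24 h after plating, in duplicate. After 24 or 48 h, MTS was added for 90 min and A490 read. CC50 came from a four-parameter variable-slope fit with bottom fixed at zero.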

Cytotoxicity assay = assay type: cell-based; details: African green monkey, Vero cells
How it was run: as §1

Compound: Nc1nc2c(ncn2COCCO)c(=O)[nH]1 [acyclovir]
inhibition of ACV-resistant HSV-1 [1]: inhibited only the wild-type virus | inhibition of wild-type HSV-1 (HSV-1 [2]; wild-type virus, Fig. 2C): inhibited only the wild-type virus | EC50 (HSV-2): 1400 nM | EC50 (HSV-1 [3]): 170 nM

Compound: Cc1cc(O)c(=O)c(O)cc1C(=O)N1CCC2(CC1)C1CC3CC(C1)CC2C3 [compound 66, 2,7-Dihydroxy-4-methyl-5-(spiro[adamantane-2,4′-piperidine]-1′-carbonyl)cyclohepta-2,4,6-trien-1-one]
EC50 (HSV-1 [2]; Human alphaherpesvirus 1, Vero): 0.296 ± 0.054 µM | CC50 at 48 h (Cytotoxicity assay): 23700 ± 3800 nM

Compound: Cc1cc(O)c(=O)c(O)cc1C(=O)Nc1ccc2ccc3cccc4ccc1c2c34 [compound 63, 4,6-Dihydroxy-2-methyl-5-oxo-N-(pyren-1-yl)cyclohepta-1,3,6-triene-1-carboxamide]
EC50 (HSV-1 [2]; Human alphaherpesvirus 1, Vero): 0.244 ± 0.097 µM | CC50 at 48 h (Cytotoxicity assay): 74200 ± 8700 nM

Further lines, with some results ahead:

EC50 (HSV-1 [2]; Vero cells, 3 to 4 independent runs): 0.306 ± 0.016 µM
Compound: Cc1cc(O)c(=O)c(O)cc1C(=O)NCC1(c2ccc(C(C)C)cc2)CCCC1 [compound 65, Dihydroxy-N-((1-(4-isopropylphenyl)cyclopentyl)methyl)-2-methyl-5-oxocyclohepta-1,3,6-triene-1-carboxamide]
Selectivity CC50/EC50 (HSV-1 [2]): 302 | CC50 (Vero cells): 92.5 ± 7.5 µM

EC50 (HSV-1 [2]; Human alphaherpesvirus 1, Vero): 0.072 ± 0.021 µM
Compound: Cc1cc(O)c(=O)c(O)cc1C(=O)N1CCc2cc(C3CCCCC3)ccc2C1 [compound 64, 4-(6-Cyclohexyl-1,2,3,4-tetrahydroisoquinoline-2-carbonyl)-2,7-dihydroxy-5-methylcyclohepta-2,4,6-trien-1-one]
Selectivity CC50/EC50 (HSV-1 [2]; listed as C00065): 1050 | CC50 at 48 h (Cytotoxicity assay): 75700 ± 5300 nM
